Test results as given in ChEMBL document CHEMBL1145431, “Improved anti-osteoporosis potency and reduced endometrial membrane hyperplasia during hormone replacement therapy with estrogen-RGD peptide conjugates” (2007).
Where a SMILES comes first, the peptide text is derived from it. The star is where a group is joined. Succinyl(O17-estradiol) = C[C@]12CC[C@@H]3c4ccc(O)cc4CC[C@H]3[C@@H]1CC[C@@H]2OC(=O)CCC(=O)*; X2 = C[C@]12CC[C@@H]3c4ccc(OCC(=O)*)cc4CC[C@H]3[C@@H]1CCC2=O

Assays:
Mus musculus [1] = test: Increase in body weight in ovariectomized mouse at 0.1103 mmol/kg, ip once daily for 4 weeks; type: functional
How it was run: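 Female Kuiming mice (30.7 ± 3.1 g) underwent abdominal OVX; the sham group had abdominorotomy only. From day 5 after surgery, i.p. dosing once daily for 4 weeks at 110.3 × 10-3 mmol/kg in aqueous 0.5% CMC. Body weight was recorded on the day of the last administration.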

Mus musculus [2] = test: Effect on serum ALP lavel in ovariectomized mouse at 0.1103 mmol/kg, ip once daily for 4 weeks; type: functional
How it was run: (§1)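 OVX Kuiming mice dosed i.p. daily for 4 weeks in 0.5% CMC. Blood taken retro-orbitally on the day after the last dose, stood 30 min, spun at 3000 g for 20 min, serum stored at -20 °C. Calcium by o-methylphenolphthalein complexone, phosphorus by molybdenum blue, ALP by activity with disodium phenylphosphate substrate.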

Mus musculus [3] = test: Effect on serum calcium level in ovariectomized mouse at 0.1103 mmol/kg, ip once daily for 4 weeks; type: functional; how it was run: as §1
Mus musculus [4] = test: Effect on serum phosphorus level in ovariectomized mouse at 0.1103 mmol/kg, ip once daily for 4 weeks; type: functional; how it was run: as §1
Mus musculus [5] = test: Effect on dry weight of femurs in ovariectomized mouse at 0.1103 mmol/kg, ip once daily for 4 weeks; type: functional, Femur
How it was run: (§2)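 Female Kuiming mice (7 weeks, 30.7 ± 3.1 g) ovariectomized, sham group abdominorotomy. From day 5, i.p. once daily for 4 weeks at 110.3 × 10-3 mmol/kg in 0.5% CMC. Left femur cleaned, length measured, defatted in chloroform-methanol (2:1, 2 × 3 h), dried 120 °C 6 h for dry weight, ashed 800 °C 8 h. Mineral content = ash/dry weight. Ash dissolved in 6 N HCl and diluted. Ca by o-methylphenolphthalein complexone, P by molybdenum blue. Lungs and livers weighed directly.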

Mus musculus [6] = test: Effect on femur ash weight in ovariectomized mouse at 0.1103 mmol/kg, ip once daily for 4 weeks; type: functional; how it was run: as §2
Mus musculus [7] = test: Effect on femur length in ovariectomized mouse at 0.1103 mmol/kg, ip once daily for 4 weeks; type: functional; how it was run: as §2
Mus musculus [8] = test: Effect on calcium level in ovariectomized mouse at 0.1103 mmol/kg, ip once daily for 4 weeks; type: functional; how it was run: as §2
Mus musculus [9] = test: Effect on phosphorus level in ovariectomized mouse at 0.1103 mmol/kg, ip once daily for 4 weeks; type: functional; how it was run: as §2
Mus musculus [10] = test: Effect on spleen weight in ovariectomized mouse at 0.1103 mmol/kg, ip once daily for 4 weeks; type: functional
How it was run: (§3)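 Female Kuiming mice (7 weeks old, 30.7 ± 3.1 g), abdominal OVX under pentobarbital (40.0 mg/kg i.p.). From day 5 after surgery, i.p. injection once daily for 4 weeks, compound in aqueous 0.5% CMC prepared just before use. The day after the last dose, mice were anesthetized and killed, and lungs, livers, spleens and uteri were removed and weighed directly. n = 12, ANOVA, p < 0.05.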

Mus musculus [11] = test: Effect on mineral content in ovariectomized mouse at 0.1103 mmol/kg, ip once daily for 4 weeks; type: functional; how it was run: as §2
Mus musculus [12] = test: Effect on lung weight in ovariectomized mouse at 0.1103 mmol/kg, ip once daily for 4 weeks; type: functional; how it was run: as §2
Mus musculus [13] = test: Effect on liver weight in ovariectomized mouse at 0.110 mmol/kg, ip once daily for 4 weeks; type: functional; how it was run: as §2
Mus musculus [14] = test: Effect on uterus weight in ovariectomized mouse at 0.1103 mmol/kg, ip once daily for 4 weeks; type: functional; how it was run: as §3
Mus musculus [15] = test: Effect on dry weight of femurs in mouse at 0.1103 mmol/kg, po; type: functional, Femur
How it was run: (§4)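 Female Kuiming mice (7 weeks old, 30.7 ± 3.1 g) under abdominal OVX, sham group abdominorotomy only. From day 5 after surgery, dosed orally once daily for 4 weeks at 110.3 × 10-3 mmol/kg in 0.5% CMC (0.2 mL), vehicle group CMC alone. Blood drawn retro-orbitally, then left femur and organs removed under pentobarbital (40.0 mg/kg, i.p.).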

Mus musculus [16] = test: Effect on femur ash weight in mouse at 0.1103 mmol/kg, po; type: functional; how it was run: as §4
Mus musculus [17] = test: Effect on lenght of femur in mouse at 0.110 mmol/kg, po; type: functional; how it was run: as §4
Mus musculus [18] = test: Effect on calcium level in mouse at 0.1103 mmol/kg, po; type: functional; how it was run: as §4
Mus musculus [19] = test: Effect on phosphorus level in mouse at 0.110 mmol/kg, po; type: functional; how it was run: as §4
Mus musculus [20] = test: Effect on serum calcium level in mouse at 0.1103 mmol/kg, po; type: functional
How it was run: (§5)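 Oral OVX Kuiming mouse model, dosed daily for 4 weeks at 110.3 × 10-3 mmol/kg in 0.5% CMC. Retro-orbital blood stood 30 min at room temperature and was spun at 3000 g for 20 min. Serum kept at -20 °C. Calcium read by o-methylphenolphthalein complexone, phosphorus by molybdenum blue, ALP by activity on disodium phenylphosphate substrate.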

Mus musculus [21] = test: Effect on serum phosphorous Concentration in mouse at 0.110 mmol/kg, po; type: functional; how it was run: as §5
Mus musculus [22] = test: Effect on serum ALP level in mouse at 0.1103 mmol/kg, po; type: functional; how it was run: as §5
Mus musculus [23] = test: Effect on lung weight in mouse at 0.1103 mmol/kg, po; type: functional; how it was run: as §4
Mus musculus [24] = test: Effect on liver weight in mouse at 0.1103 mmol/kg, po; type: functional; how it was run: as §4
Mus musculus [25] = test: Effect on spleen weight in mouse at 0.1103 mmol/kg, po; type: functional; how it was run: as §4
Mus musculus [26] = test: Effect on uterus weight in mouse at 0.1103 mmol/kg, po; type: functional

Row | SMILES | Activity (Mus musculus [1]) [g] | Activity (Mus musculus [2]) [U/L] | Activity (Mus musculus [3]) [mmol/L] | Activity (Mus musculus [4]) [mmol/L] | Activity (Mus musculus [5]) [mg] | Activity (Mus musculus [6]) [mg] | Activity (Mus musculus [7]) [cm] | Activity (Mus musculus [8]) [%] | Activity (Mus musculus [9]) [%] | Activity (Mus musculus [10]) [mg] | Ratio (Mus musculus [11]) | Activity (Mus musculus [12]) [mg] | Activity (Mus musculus [13]) [g] | Activity (Mus musculus [14]) [mg] | also measured
1 | C[C@]12CC[C@@H]3c4ccc(O)cc4CC[C@H]3[C@@H]1CCC2=O [ESTRONE] | 34.3 | 36.271 | 2.012 | 1.601 | 61.1 | 20.8 | 1.606 | 43.84 | 23.979 | 150 | 0.43 | 176 | 1.318 | 141.9 | 
2 | N=C(N)NCCC[C@H](N)C(=O)NCC(=O)N[C@@H](CC(=O)O)C(=O)N[C@@H](Cc1ccccc1)C(=O)O (H-RGDF-OH) | 33.3 | 35.643 | 2.012 | 1.599 | 60 | 22.5 | 1.62 | 43.815 | 24.585 | 134 | 0.423 | 163 | 1.413 | 69.8 | 
3 | C[C@]12CC[C@@H]3c4ccc(O)cc4CC[C@H]3[C@@H]1CC[C@@H]2O [ESTRADIOL] | 34.1 | 35.286 | 2.013 | 1.601 | 57.7 | 28.5 | 1.63 | 44.466 | 24.995 | 151 |  | 168 | 1.565 | 177.1 | Activity (Mus musculus [15]): 63.1 mg; Activity (Mus musculus [16]): 22.2 mg; Activity (Mus musculus [17]): 1.62 cm; Activity (Mus musculus [18]): 41.729%; Activity (Mus musculus [19]): 24.53%; Activity (Mus musculus [20]): 2.02 mmol/L; Activity (Mus musculus [21]): 1.6 mmol/L; Activity (Mus musculus [22]): 37.705 U/L; Activity (Mus musculus [23]): 168 mg; Activity (Mus musculus [24]): 1.335 g; Activity (Mus musculus [25]): 141 mg
4 | C[C@]12CC[C@@H]3c4ccc(OCC(=O)N[C@@H](CCCNC(=N)N)C(=O)NCC(=O)N[C@@H](CC(=O)O)C(=O)N[C@@H](CO)C(=O)O)cc4CC[C@H]3[C@@H]1CCC2=O (X2-RGDS-OH) | 32.9 | 32.371 | 2 | 1.604 | 66.9 | 22.6 | 1.634 | 47.613 | 24.399 | 129 | 0.438 | 173 | 1.347 | 63.3 | 
5 | CC(C)[C@H](NC(=O)[C@H](CC(=O)O)NC(=O)CNC(=O)[C@H](CCCNC(=N)N)NC(=O)COc1ccc2c(c1)CC[C@@H]1[C@@H]2CC[C@]2(C)C(=O)CC[C@@H]12)C(=O)O (X2-RGDV-OH) | 34.1 | 32.229 | 2.008 | 1.602 | 63.9 | 21.9 | 1.628 | 47.173 | 24.75 | 131 | 0.429 | 168 | 1.389 | 51.9 | 
6 | N=C(N)NCCC[C@H](N)C(=O)NCC(=O)N[C@@H](CC(=O)O)C(=O)N[C@@H](CO)C(=O)O | 34 | 36.643 | 2.01 | 1.603 | 59.8 | 27.8 | 1.617 | 43.48 | 24.888 | 138 | 0.396 | 168 | 1.295 | 71 | 
7 | C[C@]12CC[C@@H]3c4ccc(OCC(=O)N[C@@H](CCCNC(=N)N)C(=O)NCC(=O)N[C@@H](CC(=O)O)C(=O)N[C@@H](Cc5ccccc5)C(=O)O)cc4CC[C@H]3[C@@H]1CCC2=O (X2-RGDF-OH) | 34.5 | 32.407 | 2.008 | 1.602 | 65.9 | 24.7 | 1.639 | 49.55 | 24.588 | 140 | 0.462 | 179 | 1.458 | 55.8 | 
8 | C[C@]12CC[C@@H]3c4ccc(O)cc4CC[C@H]3[C@@H]1CC[C@@H]2OC(=O)CCC(=O)N[C@@H](CCCNC(=N)N)C(=O)NCC(=O)N[C@@H](CC(=O)O)C(=O)N[C@@H](Cc1ccccc1)C(=O)O ({Succinyl(O17-estradiol)}-RGDF-OH) | 34.8 | 31.486 | 2.005 | 1.605 | 66 | 34.8 | 1.635 | 52.798 | 24.665 | 142 | 0.533 | 164 | 1.391 | 71.2 | Activity (Mus musculus [15]): 62.7 mg; Activity (Mus musculus [16]): 30 mg; Activity (Mus musculus [17]): 1.638 cm; Activity (Mus musculus [18]): 51.903%; Activity (Mus musculus [19]): 24.9%; Activity (Mus musculus [20]): 2.04 mmol/L; Activity (Mus musculus [21]): 1.6 mmol/L; Activity (Mus musculus [22]): 35.511 U/L; Activity (Mus musculus [23]): 167 mg; Activity (Mus musculus [24]): 1.338 g; Activity (Mus musculus [25]): 142 mg; Activity (Mus musculus [26]): 38.2 mg
9 | CC(C)[C@H](NC(=O)[C@H](CC(=O)O)NC(=O)CNC(=O)[C@@H](N)CCCNC(=N)N)C(=O)O (H-RGDV-OH) | 33.4 | 35.614 | 2.011 | 1.605 | 58.8 | 27.8 | 1.614 | 42.739 | 24.759 | 127 | 0.394 | 171 | 1.153 | 61.1 | 
